# Test results reported in PMC6939458 (Cancer cell, 2019).
# Several values for one entry are separate records, joined by “and”; a condition that tells them apart may be missing. Identical values can stand only once.
# How the values were obtained:
# [1] = Maximum tolerated dose / acute toxicity in mice; type: in vivo; conditions: 361-treated mice
# MYC [2] = assay: Western blot of MYC protein level, stability and phosphorylation in cells; type: cell-based, human
# In short: (§1)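 PC3 cells, or PC3 stably expressing Flag-MYC, Flag-MYCT58A or Flag-MYCS62A (lentiviral, 1.5 μg/ml puromycin selection), were used. For stability, cells were pretreated 3 hr with compound or DMSO, then given cycloheximide and harvested at time points. MYC, pT58, pS62, GSK3β and pGSK3β S9 were detected by western blot over a time course. Band intensities were densitometrically quantified.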
# MYC [3] = biological target: MYC (Homo sapiens, UniProt P01106, T73A); assay: as above; type: cell-based; conditions: 6 μM, PC3 cells expressing Flag-MYCT58A
# In short: as §1
# [4] = test system: MycCaP organoids and FVB mouse prostate organoids; assay: Prostate organoid culture; type: cell-based; conditions: 4 days treatment
# In short: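 Prostate lobes from 8–10-week-old FVB males were minced and digested with collagenase in RPMI1640/10% FBS for 2 hr at 37 °C. Trypsin and DNase I followed, then a 40 μm strainer. Cells were plated on ultra-low-attachment plates: 5,000 normal cells or 1000 MycCaP cells per 100 μl, with media added at day 4. Organoids formed by day 7 (normal) or day 4 (MycCaP). They were pelleted, resuspended in media with compound or DMSO, and imaged in bright field 4 days after treatment.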
# [5] = test system: human prostate cancer patient derived xenografts; assay: Prostate cancer PDX model; type: in vivo, mouse; conditions: 55 mg/kg/day, 3 consecutive days a week for 2 weeks
# In short: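 Minced fragments (~10 mm²) of prostate PDX TM00298 were implanted into the flanks of male NSG mice. Once grafts were measurable, test compound was given i.p. at 55 mg/kg/day on 3 consecutive days a week for two weeks. Tumour growth was expressed as percentage, n = 9 or 10 grafts.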
# MycCaP cells = assay: Caspase-3 and immunogenic cell death assays in MycCaP cells; type: cell-based, mouse
# In short: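 MycCaP cells exposed to 4 μM test compound for 72 hr; supernatants collected. Secreted ATP read by bioluminescent kit and HMGB1 by ELISA, with cell counts taken for quantification. Surface calreticulin: cells stained with rabbit anti-calreticulin (1:1000, 60 min), then Alexa Fluor 488 anti-rabbit (1 μg/ml), read by flow cytometry.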
# GSK3β-mediated MYC pT58 = GSK3β-mediated MYC pT58 (Homo sapiens, UniProt P01106); assay: In vitro kinase assay; type: biochemical; conditions: 6 μM
# In short: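 Phosphorylation reactions were run in kinase buffer (25 mM Tris-HCl pH 7.5, 5 mM β-glycerophosphate, 2 mM DTT, 0.1 mM sodium vanadate, 10 mM MgCl₂) at room temperature for 2 hr in total.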
# MycCaP tumor allografts = assay: MycCaP allograft/xenograft mouse model; type: in vivo
# In short: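 Male FVB (allograft) or NSG (xenograft) mice, 6–8 weeks, ~25 g, acclimated >4 days. Injected s.c. in flanks with 1 × 10⁶ MycCaP E-box-luciferase cells in 100 μl Matrigel. Tumors followed by caliper ((length × width × width)/2) and by bioluminescent imaging after i.p. substrate injection. Body weight recorded. Tumor tissue assessed by H&E and immunofluorescence for Ki67, MYC pT58 and PD-L1.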
# [6] = test system: pheochromocytoma PC12 cells; assay: Cell viability, PC12 cells; type: cell-based; conditions: PC12, does not require MYC/MAX dimer for proliferation
# In short: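 PC12 cells were grown in F-12K with 2% heat-inactivated FBS and 12.5% horse serum. They were seeded at 1000 to 5000 cells per well in 96-well plates and treated for 2 to 7 days. Read-out was viable-cell count or MTS absorbance at 490 nm.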
# [7] = Pharmacokinetics of 361 in C57BL/6 mice; type: in vivo; conditions: male, C57BL/6, mouse, plasma, 50 mg/kg
# [8] = test system: phosphatase inhibition screening panel; assay: Phosphatase inhibition screening panel; type: biochemical; conditions: 10-dose 3-fold serial dilutions starting at 100 μM
# In short: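 Run in 10-dose IC₅₀ mode, each compound tested singly, with a PTP1B inhibitor as control compound.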
# MAX/MAX homodimer = MAX/MAX homodimer (Homo sapiens, UniProt P61244); assay: EMSA, MAX/MAX homodimer binding to E-box DNA; type: biochemical
# [9] = test system: MYC transcriptional activity (E-box-luciferase); assay: E-box luciferase reporter assay in vitro; type: cell-based
# In short: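 MycCaP cells stably carrying either MYC E-box-luciferase reporter or control mCherry-P2A-luciferase vector plated 10000 cells/well. Serial dilution of test compound added the next day; luminescence read by Steady-Glo after 4 hr treatment.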
# [10] = test system: MYC target gene expression; assay: RNA-seq and RT-qPCR gene expression; type: cell-based, human
# In short: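 MYCT58A cells were PC3 transduced with Flag-MYCT58A lentivirus and selected with 1.5 μg/ml puromycin. RT-qPCR used human MYC and 18S rRNA primers. For RNA-seq, PC3 cells were treated for 24 hr in triplicate and RNA was extracted after a PBS wash.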
# [11] = test system: Rat1 fibroblasts (HO15.19, TGR.1); assay: Cell viability, Rat1 fibroblasts; type: cell-based, rat; conditions: HO15.19 vs TGR.1
# In short: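 Myc-knockout HO15.19 and wild-type TGR.1 Rat-1 fibroblasts were kept in DMEM with 10% calf serum. They were seeded in 48-well plates at 1000 per well (HO15.19) or 3000 per well (TGR.1). After 2 to 7 days of treatment, viable cells were counted or MTS absorbance was read at 490 nm.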
# [12] = MycCaP E-box-Luc allografts, i.p.
# [13] = MycCaP tumor tissue after treatment
# [14] = MycCaP tumors post-361 treatment
# Sequence of GSK3β-mediated MYC pT58 (P01106 16-454): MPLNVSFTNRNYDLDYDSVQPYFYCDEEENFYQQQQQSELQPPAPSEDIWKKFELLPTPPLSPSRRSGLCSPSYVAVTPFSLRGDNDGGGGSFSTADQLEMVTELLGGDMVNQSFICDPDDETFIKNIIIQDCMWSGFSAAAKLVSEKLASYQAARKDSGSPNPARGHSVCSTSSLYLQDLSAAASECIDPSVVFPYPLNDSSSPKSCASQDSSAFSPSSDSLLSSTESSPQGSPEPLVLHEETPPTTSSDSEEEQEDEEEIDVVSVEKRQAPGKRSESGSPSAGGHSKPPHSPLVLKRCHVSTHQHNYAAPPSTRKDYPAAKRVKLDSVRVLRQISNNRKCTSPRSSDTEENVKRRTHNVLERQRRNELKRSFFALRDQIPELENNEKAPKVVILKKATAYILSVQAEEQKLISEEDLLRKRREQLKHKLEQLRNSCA
# Sequence of MAX/MAX homodimer (P61244 whole entry): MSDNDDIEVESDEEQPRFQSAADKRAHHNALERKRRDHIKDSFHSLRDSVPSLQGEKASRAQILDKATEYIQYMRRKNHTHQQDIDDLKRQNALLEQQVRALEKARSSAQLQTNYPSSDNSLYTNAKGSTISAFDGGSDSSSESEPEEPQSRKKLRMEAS
# Sequence of MYC (Homo sapiens, UniProt P01106, T73A) (P01106 16-454 T73A): as the sequence (P01106 16-454) above, with T58A counted along it
smiles,measurement,setting,value
"Cn1nc(C(F)(F)F)cc1-c1ccc(OCc2ccc(Cl)cc2)c(-c2cc(C(F)(F)F)cc(C(F)(F)F)c2)c1O [Compound 361, 6-((4-chlorobenzyl)oxy)-3-(1-methyl-3-(trifluoromethyl)-1H-pyrazol-5-yl)-3’,5’-bis(trifluoromethyl)-[1,1’-biphenyl]-2-ol]",histopathological analysis of major organs,[1],suppression of the splenic white pulp and hepatocyte hypertrophy
same,phosphorylation of β-Catenin at S33/37/T41,MYC [2],did not affect
same,MYC T58 and S62 phosphorylation,"MYC [2]; 6 μM, PC3 cells",selectively increased T58 but not S62 phosphorylation
same,regulatory GSK3β S9 phosphorylation,MYC [2]; PC3 cells,did not affect
same,"MYC, MYCN and MAX protein levels",MYC [2]; multiple cell lines expressing MYC and MYCN,"reduction in MYC and MYCN, but not MAX, protein levels"
same,degradation of MYCT58A mutant,MYC [3],not readily degraded
same,sensitivity of MycCaP versus normal prostate organoids,[4],more sensitive
same,anti-tumor efficacy,[5],confirmed 361 anti-tumor efficacy
same,markers of immunogenic cell death,"MycCaP cells; 4 μM, 72 hr","significant upregulation of cell surface calreticulin expression, and release of HMGB1 and ATP"
same,"cancer cell death, caspase-3",MycCaP cells; 6 μM,induces cancer cell death with activated caspase-3 expression
same,pT58 levels in in vitro kinase assay,GSK3β-mediated MYC pT58,significantly increased pT58 levels
same,"tumor inhibitory effect, FVB versus NSG mice",MycCaP tumor allografts; 50 mg/kg/day for 4 days,stronger tumor inhibitory effect in immunocompetent FVB mice
same,tumor immune cells by flow cytometry,"MycCaP tumor allografts; 50 mg/kg/day, 2 days on/2 days off for 2 rounds","an increase in CD3^+CD4^+ and CD3^+CD8^+ T cells, IFNγ-expressing CD4^+ and CD8^+ T cells, TNFα-expressing CD8^+ cells, dendritic cells and NK cells"
same,body weight,MycCaP tumor allografts; 70 mg/kg/day,without additional loss in mouse body weight
same,body weight loss,"MycCaP tumor allografts; 100 mg/kg/day, average",10%
same,"tumor growth, combination with anti-PD1","MycCaP tumor allografts; 361 50 mg/kg/day 2 days then anti-PD1 100 μg/d 2 days, 4 cycles",synergistic suppression of tumor growth
same,tumor growth,"MycCaP tumor allografts; FVB mice, established MycCaP allografts, 100 mg/kg/day",induced tumor regression
same,E-box luciferase activity in vivo,MycCaP tumor allografts; [12],significantly reduced
same,"tumor size, rapid in vivo screen",MycCaP tumor allografts; [12],significantly reduced
same,Ki67 proliferation marker in tumor tissues,MycCaP tumor allografts; [13],decreased
same,MYC pT58 level in tumor tissues,MycCaP tumor allografts; [13],increased
same,PD-L1 expression on tumor cells,MycCaP tumor allografts; [14],upregulation of PD-L1 expression
same,tumor infiltration of CD3+ T cells,MycCaP tumor allografts; [14],enhanced tumor infiltration of CD3^+ T cells
same,tolerability,"MycCaP tumor allografts; combination study dose, 50 mg/kg/day 2 days on/off",well-tolerated
same,tumor growth,MycCaP tumor allografts; treatment re-started at 70 mg/kg/day,effective in controlling tumor growth
same,effect on cell viability,[6],little effect
same,Cmax,[7]; ip,27200 ng/mL and 46 µM
same,concentration at 24 hr,[7]; ip,12700 ng/mL and 21 µM
same,half-life,[7]; ip,44 h
same,Cmax,[7]; po,13900 ng/mL and 23 µM
same,concentration at 24 hr,[7]; po,9 µM and 5280 ng/mL
same,half-life,[7]; po,20 h
same,phosphatase inhibition screening panel result,[8],negative
same,MAX/MAX homodimer binding to E-box DNA,MAX/MAX homodimer,but not the closely related MAX/MAX homodimer
same,E-box-luciferase versus CMV-luciferase activity in vitro,[9],selectively inhibited E-box-luciferase but not CMV-luciferase activity
same,MYC mRNA levels,[10],not altered
same,expression of MYC target genes CDC25A and MYB,"[10]; 6 μM, 24 hr, MYCT58A-expressing cells",potently suppressed
same,"MYC target gene expression (GSEA, six gene sets)","[10]; 6 μM, 24 hr, RNA-seq",significantly down regulated in all gene sets
same,sensitivity of Myc knockout versus wild-type fibroblasts,[11],more resistant
